Data from ChEMBL document CHEMBL4382270, “Total Synthesis and Biological Evaluation of Sericetin for Protection against Cisplatin-Induced Acute Kidney Injury” (J Nat Prod, 2018).
Active and inactive are the calls of the source. The rule behind the calls is not given here.

What was measured:
NRK-52E [1] = assay: Protection against cisplatin-induced cytotoxicity in rat NRK-52E cells assessed as increase in cell viability at 20 uM after 24 hrs by MTT assay; assay type: functional, cell-based
Method in brief: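 NRK52E cells given test agent at 20 μM for 24 h, with or without cisplatin 30 μM. Vehicle is DMSO at 0.2% final. Viability read by MTT. Mean ± SEM, N = 3.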

NRK-52E [2] = assay: Protection against cisplatin-induced cytotoxicity in rat NRK-52E cells assessed as improvement in morphological changes after 24 hrs by microscopic analysis; assay type: functional, cell-based
Method in brief: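 Cells (NRK-52E) exposed to test agent at 0, 1, 10 or 50 μM plus cisplatin 30 μM for 24 h. Morphology then examined by light microscopy.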

NRK-52E [3] = assay: Protection against cisplatin-induced cytotoxicity in rat NRK-52E cells assessed as increase in cell viability after 24 hrs by MTT assay; assay type: functional, cell-based
Method in brief: (§1)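 NRK-52E rat renal tubular epithelial cells (ATCC) exposed to test agent at 0, 1, 10 or 50 μM for 24 h, with or without cisplatin 30 μM (PBS stock). Viability measured by MTT. Mean ± SEM, N = 3.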

NRK-52E [4] = assay: Cytotoxicity against rat NRK-52E cells assessed as effect on cell viability at 1 to 50 uM after 24 hrs by MTT assay; assay type: cell-based; method in brief: as §1
NRK-52E [5] = assay: Protection against cisplatin-induced cell damage in rat NRK-52E cells assessed as reduction in reactive oxygen species generation at 10 uM after 24 hrs by DCF staining based fluorescence microscopic analysis; assay type: functional
Method in brief: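 NRK-52E cells co-treated with cisplatin 30 μM and test agent 10 μM for 24 h. ROS stained with CM-H2DCFDA (DCF) and imaged by fluorescence. Percent ROS derived from DCF signal by region-of-interest quantitation. Mean ± SEM, N = 3.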

NRK-52E [6] = assay: Protection against cisplatin-induced cell damage in rat NRK-52E cells assessed as reversal of mitochondrial membrane potential loss at 10 uM after 24 hrs by JC1 staining based fluorescence microscopic analysis; assay type: functional
Method in brief: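 After 24 h of cisplatin 30 μM with or without test agent 10 μM, NRK-52E cells stained with JC-1 and imaged by fluorescence microscopy. Red (aggregate) and green (monomer) signals quantified by ROI. Mean ± SEM, N = 3.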

NRK-52E [7] = assay: Protection against cisplatin-induced apoptosis in rat NRK-52E cells assessed as reduction in cleaved caspase-3 level at 10 uM after 24 hrs by Western blot analysis; assay type: functional, cell-based
Method in brief: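 NRK-52E cells given cisplatin 30 μM with or without test agent 10 μM for 24 h. Cleaved (active) caspase-3 detected by Western blot and quantified by densitometry. Mean ± SEM, N = 3.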

Rattus norvegicus [8] = assay: (§2) Protection against cisplatin-induced […] in Sprague-Dawley rat assessed as reduction in cleaved caspase-3 level in kidneys at 1 mg/kg pretreated for 24 hrs followed by cisplatin challenge and subsequent qd dosing for 5 days measured 7 days post cisplatin challenge by Western blot analysis; assay type: functional, organism-based
Method in brief: (§3)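 Male Sprague-Dawley rats (200 ± 10 g) received a single ip cisplatin dose of 6 mg/kg in saline. Test agent 1 mg/kg in 5% DMSO/0.9% saline given once 24 h before cisplatin, then daily for 5 days. Sacrifice on day 7. Read-outs: serum BUN and creatinine by clinical chemistry, kidney H&E histology, and cleaved caspase-3 by Western blot of kidney homogenate. N = 6/group.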

Rattus norvegicus [9] = assay: as §2, with “reversal of histopathological changes” for “reduction”, “kidney” for “cleaved caspase-3 level in kidneys”, “H and E staining based light microscopic” for “Western blot”; assay type: functional, organism-based; method in brief: as §3
Rattus norvegicus [10] = assay: Protection against cisplatin-induced acute liver injury in Sprague-Dawley rat assessed as restoration of serum BUN levels at 1 mg/kg pretreated for 24 hrs followed by cisplatin challenge and subsequent qd dosing for 5 days measured 7 days post cisplatin challenge; assay type: functional, organism-based; settings: in the assay text read “acute kidney injury” for “acute liver injury”; method in brief: as §3
Rattus norvegicus [11] = assay: Protection against cisplatin-induced acute liver injury in Sprague-Dawley rat assessed as restoration of serum creatinine levels at 1 mg/kg pretreated for 24 hrs followed by cisplatin challenge and subsequent qd dosing for 5 days measured 7 days post cisplatin challenge; assay type: functional, organism-based; settings: in the assay text read “acute kidney injury” for “acute liver injury”; method in brief: as §3
[12] = Renal toxicity in Sprague-Dawley rat assessed as histopathological changes in kidney at 1 mg/kg administered once daily for 6 days by H and E staining based light microscopic analysis; assay type: organism-based; settings: in vivo, 144 h
Method in brief: (§4)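 Male Sprague-Dawley rats (200 ± 10 g) given test agent alone at 1 mg/kg in 5% DMSO/0.9% saline, once and then daily for 5 further days. Killed on day 7. Serum BUN and creatinine measured by clinical chemistry, and kidneys examined by H&E histology.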

[13] = Renal toxicity in Sprague-Dawley rat assessed as change in serum BUN levels at 1 mg/kg administered once daily for 6 days; assay type: organism-based; settings: in vivo, 144 h; method in brief: as §4
[14] = Renal toxicity in Sprague-Dawley rat assessed as change in serum creatinine levels at 1 mg/kg administered once daily for 6 days; assay type: organism-based; settings: in vivo, 144 h; method in brief: as §4

CC(C)=CCOc1c2c(cc3oc(-c4ccccc4)c(OCc4ccccc4)c(=O)c13)OC(C)(C)C=C2
Activity (NRK-52E [1]): Active
Activity (NRK-52E [2]): Dose-dependent effect
Activity (NRK-52E [3]): Dose-dependent effect
Activity (NRK-52E [4]): Non-Toxic
Activity (NRK-52E [5]): Active
Activity (NRK-52E [6]): Active
Activity (NRK-52E [7]): Active
Activity (Rattus norvegicus [8]): Active
Activity (Rattus norvegicus [9]): Active
Activity (Rattus norvegicus [10]): Active
Activity (Rattus norvegicus [11]): Active
Activity [12]: Non-Toxic
Activity [13]: Non-Toxic
Activity [14]: Non-Toxic
